Test results: ChEMBL document CHEMBL1124378, “Synthesis and pharmacological evaluation of a series of 4-piperazinylpyrazolo[3,4-b]- and -[4,3-b][1,5]benzodiazepines as potential anxiolytics” (J Med Chem, 1989)
pIC50: −log10 of the molar value.

What was measured:
Rattus norvegicus [1] = assay: Rotarod response in rat to assess muscular incoordination (following p.o. dosing); type: functional
How it was run: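 Male Olac-Wistar rats (140-150 g), five per group, fed ad libitum, dosed orally. Tested 1 and 2 h later on a horizontal rod (2 rpm, 32 mm diameter), maximum 30 s. Mean time compared with vehicle controls by Mann-Whitney U test, significant at p < 0.05.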

Mus musculus [2] = assay: Compound administered perorally was evaluated for the hypothermia (rectal temperature) in mice; type: functional
How it was run: (§1)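 Groups of three CFW mice (21-23 g) received oral compound in water or 0.5% carboxymethylcellulose. Rectal temperature was taken at 0.25, 2.5 and 5.0 h. Mean change from the group's initial mean was summed over the three times. Hypothermia scored if the summed reduction was >4 °C.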

[3] = target: D(2) dopamine receptor (Bos taurus) (UniProt P20288); assay: Inhibition of [3H]spiperone binding to Dopamine receptor D2 from calf caudate
[4] = target: Muscarinic acetylcholine receptor; assay: Compound was evaluated for the inhibition of [3H]QNB binding to Muscarinic acetylcholine receptor from male Olac rat brain.
Mus musculus [5] = assay: Dose below which no catalepsy was observed at any time period (following p.o. dosing); type: functional
How it was run: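 CFW mice (21-23 g), three per group, dosed orally in water or 0.5% carboxymethylcellulose. Checked at 0.25, 2.5 and 5.0 h for holding one hind limb on a 2-cm rubber bung and staying on a vertical grid, judged against a control by a trained observer.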

Rattus norvegicus [6] = assay: Compound administered perorally was evaluated for the conditioned avoidance response in rats; type: functional
How it was run: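 Olac-Wistar rats (120-130 g) trained to cross a shuttle box on a 5-s buzzer, with mild shock if no response within 1 s after it ends. Only high-responders used. Groups of five were dosed orally in water or 0.5% carboxymethylcellulose 1 h 50 min before testing. After 10-min habituation they were tested 20 min. Blockade = shocks as % of stimuli presented.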

Mus musculus [7] = assay: Compound administered perorally was evaluated for the hypothermia (rectal temperature ) in mice; type: functional; how it was run: as §1
[8] = target: Muscarinic acetylcholine receptor; assay: Inhibition of [3H]QNB binding to muscarinic cholinergic receptor from male Olac rat brain.
[9] = target: D(2) dopamine receptor (Bos taurus) (UniProt P20288); assay: Inhibition of [3H]spiperone binding to dopamine receptor D2 from calf caudate
Rattus norvegicus [10] = species on record: Rattus norvegicus; assay: compound behavior in rat; type: functional; design: unit not given here
How it was run: (§2)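 Olac-Wistar rats (180-190 g), eight per group, dosed orally, front paws placed on a 1.5-cm rod 7 cm above the table. Tested at 0.5, 1, 1.5, 2, 3, 4 and 5 h, up to 20 min hold. Each animal's maximum score (0-5 by time held) was summed, giving a group maximum of 40.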

Rattus norvegicus [11] = species on record: Rattus norvegicus; assay: Compound behavior in rat; type: functional; design: unit not given here; how it was run: as §2

Row | Compound | pIC50 [3] | IC50 [4] [µM] | IC50 [8] [µM] | pIC50 [9] | ED (Rattus norvegicus [1]) [mg/kg] | EDmin (Mus musculus [2]) [mg/kg] | EDmin (Mus musculus [5]) [mg/kg] | ED (Rattus norvegicus [6]) [mg/kg] | EDmin (Mus musculus [7]) [mg/kg] | Activity (Rattus norvegicus [10]) | Activity (Rattus norvegicus [11])
1 | CN1CCN(C2=Nc3cc(C(=O)c4ccccc4)ccc3Nc3nn(C)cc32)CC1 | < 5.00 | > 1 | – | – | >50 | >400 | >400 | >50 | – | – | –
2 | Cn1cc2c(n1)Nc1ccc(F)cc1N=C2N1CCN(CCO)CC1 | 5.29 | > 100 | – | – | >50 | >200 | >200 | >50 | – | – | –
3 | Cc1nn(C)c2c1Nc1ccc(F)cc1N=C2N1CCN(C)CC1 | < 5.00 | > 100 | – | – | >50 | >200 | >200 | >50 | – | – | –
4 | Cn1cc2c(n1)Nc1ccc(F)cc1N=C2N1CCNCC1 | 5.28 | > 10 | – | – | >50 | – | >400 | >50 | 200 | – | –
5 | CN1CCN(C2=Nc3cc(C(F)(F)F)ccc3Nc3nn(C)cc32)CC1 | 5.80 | > 10 | – | – | >30 | 50 | 200 | 25 | – | – | –
6 | CN1CCN(C2=Nc3ccc(Cl)cc3Nc3nn(C)cc32)CC1 | < 5.00 | > 100 | – | – | >50 | 100 | >400 | >50 | – | – | –
7 | CN1CCN(C2=Nc3cc(S(C)(=O)=O)ccc3Nc3nn(C)cc32)CC1 | < 5.00 | > 100 | – | – | >50 | >200 | >200 | – | – | – | –
8 | CN1CCN(C2=Nc3cc(Cl)c(Cl)cc3Nc3nn(C)cc32)CC1 | < 5.00 | > 1 | – | – | >50 | – | 50 | >20 | 25 | – | –
9 | Cc1c2c(nn1C)C(N1CCN(C)CC1)=Nc1cc(F)ccc1N2 | < 5.00 | – | – | – | – | – | – | – | – | – | –
10 | Cn1cc2c(n1)Nc1ccc(F)cc1N=C2N1CC[N+](C)([O-])CC1 | – | – | > 1 | < 5.00 | >50 | 50 | 100 | >50 | – | – | –
11 | CN1CCN(C2=Nc3cc(F)ccc3Nc3nn(Cc4ccccc4)cc32)CC1 | – | – | > 100 | 6.40 | >50 | 100 | >400 | 50 | – | – | –
12 | CCCCCCCCCCn1cc2c(n1)Nc1ccc(Cl)cc1N=C2N1CCN(C)CC1 | 5.60 | > 10 | – | – | >50 | – | >400 | >50 | >400 | – | –
13 | CCCCCCn1cc2c(n1)Nc1ccc(F)cc1N=C2N1CCN(C)CC1.Cl | – | – | 18 | 6.15 | >50 | 100 | >400 | >50 | – | >50 | –
14 | CC(C)Cn1cc2c(n1)Nc1ccc(Cl)cc1N=C2N1CCN(C)CC1 | – | – | > 10 | 5.48 | >50 | 50 | 200 | >50 | – | – | –
15 | CN1CCN(C2=Nc3c(Cl)cccc3Nc3nn(C)cc32)CC1 | 6.07 | > 100 | – | – | >50 | 25 | >400 | >50 | – | – | –
16 | Cn1cc2c(n1)Nc1ccc(F)cc1N=C2N1CCN(Cc2ccccc2)CC1 | 5.57 | > 100 | – | – | 50 | 50 | >200 | >50 | – | – | –
17 | CN1CCN(C2=Nc3cccc(Cl)c3Nc3nn(C)cc32)CC1 | 5.33 | > 100 | – | – | >50 | 184 | 184 | >50 | – | – | –
18 | CCn1cc2c(n1)Nc1ccc(F)cc1N=C2N1CCN(C)CC1 | – | – | 14 | 5.48 | >40 | 6 | >400 | 50 | – | 50 | –
19 | CN1CCN(C2=Nc3cc(I)ccc3Nc3nn(C)cc32)CC1 | < 6.00 | – | – | – | 25 | 50 | 50 | >20 | – | – | –
20 | CN1CCN(C2=Nc3cc(Cl)ccc3Nc3nn(C4CCCC4)cc32)CC1 | – | – | > 10 | 6.85 | >50 | 50 | >400 | 50 | – | – | –
21 | Cc1cc2c(s1)Nc1ccc(F)cc1N=C2N1CCN(C)CC1 [FLUMEZAPINE] | – | – | – | – | 10 | 1.6 | 6.25 | 5 | – | 20 | –

Continued, in another order:

Row | pIC50 [3] | IC50 [4] [µM] | IC50 [8] [µM] | pIC50 [9] | Compound | ED (Rattus norvegicus [1]) [mg/kg] | EDmin (Mus musculus [2]) [mg/kg] | EDmin (Mus musculus [5]) [mg/kg] | ED (Rattus norvegicus [6]) [mg/kg] | EDmin (Mus musculus [7]) [mg/kg] | Activity (Rattus norvegicus [10]) | Activity (Rattus norvegicus [11])
22 | 5.42 | > 1 | – | – | CCn1cc2c(n1)Nc1cc(Cl)c(Cl)cc1N=C2N1CCN(C)CC1 | 20 | 50 | 200 | >20 | – | – | –
23 | < 5.00 | > 10 | – | – | Cn1cc2c(n1)Nc1ccc(F)cc1N=C2N1CCCCC1 | >50 | 400 | >400 | 50 | – | – | –
24 | – | – | > 100 | 5.68 | CN1CCN(C2=Nc3cc(F)ccc3Nc3nn(C)c(-c4ccccc4)c32)CC1 | >50 | 200 | >400 | >50 | – | – | –
25 | – | – | > 1 | 6.47 | CCn1cc2c(n1)Nc1ccc(Cl)cc1N=C2N1CCN(C)CC1 | 20 | 6.25 | >400 | >15 | – | – | –
26 | < 5.00 | > 100 | – | – | CCOC(=O)N1CCN(C2=Nc3cc(F)ccc3Nc3nn(C)cc32)CC1 | >50 | >200 | >200 | >50 | – | – | –
27 | < 5.00 | > 100 | – | – | Cn1cc2c(n1)Nc1ccc(Cl)cc1N=C2N | >50 | 25 | >25 | >25 | – | – | –
28 | < 5.00 | 6.1 | – | – | CN(C)CCNC1=Nc2cc(F)ccc2Nc2nn(C)cc21 | >50 | >400 | >400 | >50 | – | – | –
29 | 5.59 | – | > 10 | – | CN1CCN(C2=Nc3cc(F)ccc3Nc3nn(-c4ccccc4)cc32)CC1 | >50 | >200 | >200 | 50 | – | – | –
30 | – | – | 3.2 | 4.01 | Cc1c2c(nn1C)Nc1ccc(F)cc1N=C2N1CCN(C)CC1 | >50 | 25 | 200 | >50 | – | 50 | –
31 | – | – | 43 | 5.59 | CN1CCN(C2=Nc3ccc(F)cc3Nc3nn(C)cc32)CC1 | >40 | 1.6 | 100 | >20 | – | >50 | –
32 | < 4.00 | > 100 | – | – | Cn1cc2c(n1)Nc1ccc(F)cc1N=C2N1CCOCC1 | >50 | 200 | >400 | >50 | – | – | –
33 | 5.25 | > 100 | – | – | Cc1ccc2c(c1)Nc1nn(C)cc1C(N1CCN(C)CC1)=N2 | >50 | 200 | >400 | >50 | – | – | >50
34 | – | – | 21 | 6.12 | CN1CCN(C2=Nc3cc(F)c(F)cc3Nc3nn(C)cc32)CC1 | >50 | 25 | >200 | 50 | – | – | –
35 | 6.05 | > 10 | – | – | Cn1cc2c(n1)Nc1ccc(F)cc1N=C2N1CCN(CC2CC2)CC1 | 30 | 50 | 100 | >15 | – | – | –
